Screening data deposited in PubChem BioAssay by several laboratories.
Mcl1 Noxa PPI = Mcl-1/Noxa interaction inhibition; 220,000 compounds, 1.5% hits; Q07820; TR-FRET Mcl-1/Noxa peptide binding, 2 h; inhibition, % at 21.7 µM;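 active = compounds that cut the protein-peptide binding signal by more than 50% relative to plate controls in a single-dose test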;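 also: His-tagged Mcl-1 with rhodamine Noxa BH3 peptide and terbium anti-His antibody; 0% = Mcl-1 plus Noxa peptide wells and 100% = peptide-only wells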
Mcl1-Bid inh = Mcl-1/Bid interaction inhibition. TR-FRET Mcl-1/Bid-Dy647 peptide binding, 1536-well. AID 1021. inhibition, % at 21.7 µM. 220,000 compounds, 0.97% hits. Q07820;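 active = compounds that cut the binding signal by more than half at the single screening dose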;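 also: His-tagged Mcl-1 with europium anti-His antibody binding Bid BH3 peptide; 0% = Mcl-1 plus peptide wells and 100% = peptide-only wells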
RBBP9 inh = blocks human serine hydrolase RBBP9; recombinant RBBP9, FP-Rh probe fluorescence polarization; inhibition, % at 7.94 µM; 220,000 compounds, 0.2% hits; AID 1515;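 active = inhibition above the campaign mean of all tested compounds plus 3 SD, cut at about 14% in these data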;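 also: plate controls were DMSO wells with RBBP9 for no effect and wells lacking RBBP9 protein for full effect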
Target sequence (O75884 whole entry, looked up): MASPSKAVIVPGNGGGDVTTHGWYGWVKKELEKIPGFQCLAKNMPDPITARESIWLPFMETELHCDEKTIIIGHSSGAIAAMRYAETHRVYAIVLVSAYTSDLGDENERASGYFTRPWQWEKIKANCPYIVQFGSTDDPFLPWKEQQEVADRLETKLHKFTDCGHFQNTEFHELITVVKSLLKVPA
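Measured by – fluorescence polarization · Test system – RBBP9 protein · Input – 2.5 µM RBBP9 dispensing solution, before mixing · Measure – percent inhibition from mP, scaled between DMSO and no-protein wells · Benchmarks – DMSO-treated enzyme wells and wells lacking RBBP9 · Times – preincubation 30 min plus labeling 45 min at 25 °C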
EBV gp42 inh = EBV gp42 inhibition; Q1HVG2; AID 1085; 220,000 compounds, 0.42% hits; inhibition, % (tested at 21.74 µM); Fluorescence polarization binding assay, mP read-out; in the data active = inhibition above about 50%
Target sequence (Q1HVG2 whole entry, looked up): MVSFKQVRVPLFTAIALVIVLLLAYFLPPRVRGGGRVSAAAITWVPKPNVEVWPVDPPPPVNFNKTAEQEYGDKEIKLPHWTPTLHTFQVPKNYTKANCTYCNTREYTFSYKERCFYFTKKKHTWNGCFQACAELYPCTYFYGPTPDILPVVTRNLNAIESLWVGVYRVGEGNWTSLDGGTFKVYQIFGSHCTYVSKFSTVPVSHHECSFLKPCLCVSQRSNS
Mcl-1 Bim block = disrupts Bim peptide binding to human Mcl-1 | Q07820 | Bead-based flow cytometry, Bim peptide-Mcl-1 binding | inhibition, % at 10 µM | 190,000 compounds, 0.1% hits | AID 1009; in the data active = inhibition above about 40%;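 also: 0% = no compound tracer wells and 100% = peptide blocker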
MCL1-BIM inh = inhibitors of human MCL1 binding to BIM-BH3 peptide. Q07820. GST-MCL1 / FITC-Bim-BH3 fluorescence polarization. inhibition, % at 10.9 µM. 320,000 compounds, 0.68% hits. AID 2057;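 active = inhibition above the mean inhibition of all tested compounds plus 3 SD, set per campaign, cut at about 40% in these data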;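 also: 0% = DMSO wells and 100% = unlabeled Bim-BH3 peptide control; higher means more loss of mP so more displacement of Bim peptide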
* marks the source's active call; other numbers are inactive results; ! = not confirmed by another sample. Compounds with a hit are over-represented: about 2.2% of the library has one in this group of screens.

Results for COc1ccc(N/N=C(C)/C(=N/O)C(=O)Nc2ccccc2)cc1 ?
Mcl1 Noxa PPI: 9; Mcl1-Bid inh: -34; RBBP9 inh: -12; EBV gp42 inh: -21; Mcl-1 Bim block: -1; MCL1-BIM inh: 5

How did CC1(C)Cc2cccc(Oc3cc(NN4CCCCC4)c([N+](=O)[O-])cc3[N+](=O)[O-])c2O1 do in these assays?
MCL1-BIM inh: -2

Results for Cc1cc2cc(CNC(=O)c3ccco3)ccc2n1C ?
Mcl1 Noxa PPI: 8; Mcl1-Bid inh: -115; EBV gp42 inh: -5; MCL1-BIM inh: 41*

What do the screens show for `CCCN1CCN(CC(O)COC(c2ccc(OC)cc2)c2ccc(OC)cc2)CC1` (configuration not stated)?
MCL1-BIM inh: -6

Results for CC(=O)NC(=O)Nc1sc(=S)n(C)c1C ?
Mcl1 Noxa PPI: 1; Mcl1-Bid inh: 1; RBBP9 inh: -5; EBV gp42 inh: -9; Mcl-1 Bim block: 41*; MCL1-BIM inh: 3

What do the screens show for `Cc1ccnc(NC(c2ccncc2)c2c(C)[nH]c3ccccc23)c1` (configuration not stated)?
Mcl1 Noxa PPI: 35; Mcl1-Bid inh: 51*; RBBP9 inh: -6; EBV gp42 inh: -15; Mcl-1 Bim block: -4; MCL1-BIM inh: 8

Results for FC(F)(F)c1cnc(Nc2ccc(N3CCOCC3)cc2)c(Cl)c1 ?
Mcl1 Noxa PPI: 61*; Mcl1-Bid inh: -24; RBBP9 inh: -1; EBV gp42 inh: -13; Mcl-1 Bim block: 3; MCL1-BIM inh: 4

How did S=c1[nH]nc(-c2cccc(Cl)c2)n1/N=C/c1ccc(-c2ccccc2Br)o1 do in these assays?
Mcl1 Noxa PPI: 72*; Mcl1-Bid inh: 46; RBBP9 inh: -3; EBV gp42 inh: -9; MCL1-BIM inh: -7

Results for Cn1cc(C(=O)N/N=C/c2ccc([N+](=O)[O-])cc2)c2ccccc21 ?
Mcl1 Noxa PPI: 75*; Mcl1-Bid inh: 38; RBBP9 inh: 0; EBV gp42 inh: -21; MCL1-BIM inh: 0

What do the screens show for `CC(=O)c1cc(O)c2ccccc2c1O`?
Mcl1 Noxa PPI: 80*; Mcl1-Bid inh: 24; RBBP9 inh: -5; EBV gp42 inh: -24; MCL1-BIM inh: 16

How did Cc1cc(/C=N/NC(N)=S)c(C)n1-c1ccc(Cl)c(Cl)c1 do in these assays?
Mcl1 Noxa PPI: -4; Mcl1-Bid inh: -117; RBBP9 inh: -3; EBV gp42 inh: -5; Mcl-1 Bim block: -1; MCL1-BIM inh: 12

Results for COc1ccc2c(c1)CCCC21NC(=O)N(CC(=O)c2cc(F)ccc2F)C1=O (configuration not stated) ?
MCL1-BIM inh: 0

What do the screens show for `Cn1c(-[n+]2c(-c3ccccc3)cc(-c3ccccc3)cc2-c2ccccc2)nc2cc([N+](=O)[O-])ccc21`?
Mcl1 Noxa PPI: 64*; Mcl1-Bid inh: -22; RBBP9 inh: -6; EBV gp42 inh: -56; Mcl-1 Bim block: -2; MCL1-BIM inh: -21

Results for CCOC(=O)Nc1ccc2c(c1)N(C(=O)OCCN(C)C)c1ccccc1CC2 ?
Mcl1 Noxa PPI: 26; Mcl1-Bid inh: 76*!; RBBP9 inh: 1; EBV gp42 inh: -16; Mcl-1 Bim block: 0; MCL1-BIM inh: 1

How did COc1ccc(-c2nnn(CC(=O)N3CCOCC3)n2)cc1 do in these assays?
Mcl1 Noxa PPI: -1; Mcl1-Bid inh: -12; RBBP9 inh: 6; EBV gp42 inh: -15; Mcl-1 Bim block: -4; MCL1-BIM inh: -4

How did CC1CCc2sc(C(=O)NCC(C)(C)N3CCOCC3)cc2C1 (configuration not stated) do in these assays?
MCL1-BIM inh: 1

Results for C/C=C/C=C/C(=O)N1CC[C@]23c4ccccc4N[C@H]4N(C)c5cccc6c5[C@]42CCN([C@H]6C2OC2(C)C)[C@H]13 (some centres not stated) ?
Mcl1 Noxa PPI: 64*; Mcl1-Bid inh: -109; EBV gp42 inh: -15; MCL1-BIM inh: 4

How did CC(C)(C)NC(=O)NC(=O)CSc1nnc(COc2ccccc2Cl)o1 do in these assays?
Mcl1 Noxa PPI: 12; Mcl1-Bid inh: -52; RBBP9 inh: -5; EBV gp42 inh: -25; Mcl-1 Bim block: 0; MCL1-BIM inh: -1

Results for CCOc1cc(C2C(C#N)=C(N)OC3=C2C(=O)CC(C)(C)C3)cc([N+](=O)[O-])c1O (configuration not stated) ?
Mcl1 Noxa PPI: 7; Mcl1-Bid inh: -32; RBBP9 inh: -16; EBV gp42 inh: -9; Mcl-1 Bim block: 0; MCL1-BIM inh: -9

What do the screens show for `Cc1ccc(OCCn2ccnc2)c(C)c1`?
MCL1-BIM inh: 8

How did O=C(COC(=O)c1ccc(S(=O)(=O)C(F)F)cc1)Nc1ccccc1C(=O)NC1CC1 do in these assays?
MCL1-BIM inh: -4

What do the screens show for `O=c1/c(=C/c2cn(-c3ccccc3)nc2-c2ccc(F)cc2)sc2nc3ccccc3n12`?
Mcl1 Noxa PPI: 12; Mcl1-Bid inh: -19; RBBP9 inh: 3; EBV gp42 inh: -34; Mcl-1 Bim block: 0

Results for Cc1ccccc1CN1CCN(S(=O)(=O)c2ccc(F)cc2)CC1 ?
Mcl1 Noxa PPI: 5; Mcl1-Bid inh: 60*; RBBP9 inh: 14; EBV gp42 inh: 0; Mcl-1 Bim block: 1; MCL1-BIM inh: 11

What do the screens show for `COc1ccc(C)cc1-n1nnnc1SC/C(O)=C(\C#N)c1nc2ccccc2[nH]1`?
Mcl1 Noxa PPI: 12; Mcl1-Bid inh: -37; RBBP9 inh: -1; EBV gp42 inh: -7; Mcl-1 Bim block: -13; MCL1-BIM inh: -1

What do the screens show for `COCC(=O)Nc1ccc(N(C)C)cc1`?
Mcl1 Noxa PPI: 25; Mcl1-Bid inh: -47; RBBP9 inh: 4; EBV gp42 inh: -19; Mcl-1 Bim block: 0; MCL1-BIM inh: 5

How did COc1ccc(OC)c(C2Nc3c(Cl)ccc(C(=O)O)c3C3C=CCC32)c1 (configuration not stated) do in these assays?
Mcl1 Noxa PPI: 36; Mcl1-Bid inh: -18; RBBP9 inh: -2; EBV gp42 inh: 14; Mcl-1 Bim block: 0; MCL1-BIM inh: 26

What do the screens show for `CCN(C(=O)CN1C(=O)S/C(=C\c2cccc(OC)c2)C1=O)C1CCS(=O)(=O)C1` (configuration not stated)?
MCL1-BIM inh: 1

What do the screens show for `O=C1c2cccc3c([N+](=O)[O-])ccc(c23)C(=O)N1CCc1ccccn1`?
Mcl1 Noxa PPI: -2; Mcl1-Bid inh: -29; RBBP9 inh: -5; EBV gp42 inh: 14; MCL1-BIM inh: 4

How did Cc1c2cnn(CC(=O)N3CCOCC3)c(=O)c2c(C)n1Cc1ccccc1F do in these assays?
MCL1-BIM inh: 3

What do the screens show for `Cc1ccc(-c2cc(C(=O)NN3CCOCC3)c3cc(Br)ccc3n2)o1`?
Mcl1 Noxa PPI: 57*; Mcl1-Bid inh: 1; RBBP9 inh: -7; EBV gp42 inh: 3; Mcl-1 Bim block: 1; MCL1-BIM inh: 10
